Format in all cases: cell-based
Assay [1] has as its system RAW264.7. The experiment in a line: Inhibition of LPS-induced NF-kappaB activation in mouse RAW264.7 cells transfected with IKKbeta-pSV-b-galactosidase control vector at 30 uM after 20 hrs by secretory alkaline phosphatase assay. The gist of the method: (§1)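 RAW 264.7 cells stably carrying a pNF-κB-SEAP-NPT reporter were transfected by lipofectamine with a constitutively active IKKβ vector plus pSV-β-galactosidase control vector. Cells were treated with samples for 20 h. Culture medium aliquots were heated at 65 °C for 5 min and reacted with 4-methylumbelliferyl phosphate in the dark. SEAP fluorescence was read at ex 360/em 449 nm and normalized to β-galactosidase activity.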

A short description of assay [2]: Inhibition of LPS-induced NF-kappaB activation in mouse RAW264.7 cells transfected with IKKbeta-pSV-b-galactosidase control vector after 20 hrs by secretory alkaline phosphatase assay. The gist of the method: as §1
In assay [3] the test system is RAW264.7. As to the kind of experiment: Cytotoxicity against mouse RAW264.7 cells by MTT assay. In general terms: Formazan colour is commonly taken as a measure of viable cells.

Data on 24 compounds can be found in ChEMBL document CHEMBL2040804, “A SAR study on a series of synthetic lipophilic chalcones as inhibitor of transcription factor NF-κB” (Eur J Med Chem, 2012).

Take `CCCCCCCCOc1cccc(O)c1C(=O)/C=C/c1ccc(O)cc1`: in the assay on RAW264.7 [1], the inhibition (as a rule, how much of the control response was suppressed) was found to be 100%. Further, the results for the IC50 (in assay [2]; with RAW264.7 [3]) were 5 µM and above 30 µM, respectively.
Compound `CCCCCCCCCCOc1cccc(O)c1C(=O)/C=C/c1cc(OC)c(O)c(OC)c1` showed an inhibition with RAW264.7 [1] of 53%. In addition, the half-inhibitory concentration (IC50) (in assay [2]; with RAW264.7 [3]) was above 30 µM each time.
The compound `CCCCCCCCCCOc1cccc(O)c1C(=O)/C=C/c1ccc(OC)cc1` had an inhibition in the assay on RAW264.7 [1] of 18%. For the same compound, the half-inhibitory concentration (IC50) (in assay [2]; in the assay with RAW264.7 [3]) was above 30 µM in each case.
With `O=C(/C=C/c1ccc(O)cc1)c1c(O)cccc1OCc1ccccc1`, the inhibition with RAW264.7 [1] was 28%. Besides, the IC50 (in assay [2]; in the assay on RAW264.7 [3]) was above 30 µM throughout.
As to `CCCCCCCCCCOc1cccc(O)c1C(=O)/C=C/c1ccc(C)cc1`, in the assay on RAW264.7 [1], the inhibition was 8%. Besides, the IC50 (in assay [2]; with RAW264.7 [3]) was above 30 µM in each case.
The compound `CCCCCCCCC(CCCCCC)CCOc1cccc(O)c1C(=O)/C=C/c1ccc(O)cc1` (configuration not stated) returned an inhibition in the assay on RAW264.7 [1] of 100%. In addition, the IC50 – broadly, the midpoint of a concentration-inhibition curve – is 9.6 µM in assay [2] and above 30 µM in the assay on RAW264.7 [3].
Turning to `CCCCC/C=C\CCCCOc1cccc(O)c1C(=O)/C=C/c1ccc(O)cc1`, the inhibition with RAW264.7 [1] is 8%. The concentration for half-maximal inhibition (IC50) (in assay [2]; in the assay with RAW264.7 [3]) was above 30 µM each time.
`CCCCCCCCCCCCCCCCOc1cccc(O)c1C(=O)/C=C/c1ccc(O)cc1` showed an inhibition in the assay with RAW264.7 [1] of 42%. Besides, the IC50 (in assay [2]; in the assay on RAW264.7 [3]) was above 30 µM throughout.
In the assay with RAW264.7 [1], `CCCCCCCCCCOc1cccc(O)c1C(=O)/C=C/c1ccccc1O` gave an inhibition of 45%. Further, the 50% inhibitory concentration (IC50) (in assay [2]; with RAW264.7 [3]) was above 30 µM in each case.
`CCCCCCCCCCCCOc1cccc(O)c1C(O)CCc1ccc(O)cc1` (configuration not stated) returned an inhibition in the assay with RAW264.7 [1] of 80%. In addition, the IC50 (in assay [2]; in the assay with RAW264.7 [3]) was above 30 µM each time.
Turning to `CCCCCCCCCCCCCCOc1cccc(O)c1C(=O)/C=C/c1ccc(OCCCCCCCCCCCCC)cc1`, in the assay on RAW264.7 [1], the inhibition stood at 10%. The IC50 (in assay [2]; with RAW264.7 [3]) was above 30 µM throughout.
`CCCCCCOc1cccc(O)c1C(=O)/C=C/c1ccc(OCCCCC)cc1`: the inhibition in the assay with RAW264.7 [1] was 17%. The concentration for half-maximal inhibition (IC50) (in assay [2]; in the assay on RAW264.7 [3]) was above 30 µM in each case.
On to `CCCCCCCCCCCCCCCCCCOc1cccc(O)c1C(=O)/C=C/c1ccc(O)cc1`, for which, in the assay on RAW264.7 [1], the inhibition came out at 22%. In addition, the IC50 (in assay [2]; in the assay on RAW264.7 [3]) was above 30 µM each time.
For the compound `CCCCCCCCCCOc1cccc(O)c1C(=O)/C=C/c1ccc(O)cc1`, in the assay on RAW264.7 [1], the inhibition is 100%. The IC50 is 2.7 µM in assay [2] and above 30 µM with RAW264.7 [3].
In turn, `CCCCCCCCCCCCCCOc1cccc(O)c1C(=O)/C=C/c1ccc(O)cc1` yielded an inhibition in the assay with RAW264.7 [1] of 100%. Moreover, the 50% inhibitory concentration (IC50) is 4.2 µM in assay [2] and above 30 µM with RAW264.7 [3].
On the same counts, the results for `CCCCCCCCCCOc1cccc(O)c1C(=O)/C=C/c1cccc(O)c1` are 22%, above 30 µM and above 30 µM.
`O=C(/C=C/c1ccc(O)cc1)c1c(O)cccc1OCC1CCCCC1` showed an inhibition in the assay on RAW264.7 [1] of 60%. For the same compound, the IC50 (in assay [2]; in the assay with RAW264.7 [3]) was above 30 µM in each case.
In the assay with RAW264.7 [1], `CCCCCCCCCCCCOc1cccc(O)c1C(=O)CCc1ccc(O)cc1` showed an inhibition of 52%. For the same compound, the IC50 (in assay [2]; in the assay with RAW264.7 [3]) was above 30 µM in each case.
With `CCCCCCCCCCOc1cccc(O)c1C(=O)/C=C/c1ccc(Cl)c(Cl)c1`, the inhibition in the assay with RAW264.7 [1] was 26%. Further, the IC50 (in assay [2]; in the assay with RAW264.7 [3]) was above 30 µM throughout.
Compound `CCCCCCCCCCCCOc1cccc(O)c1C(=O)/C=C/c1ccc(O)cc1` had an inhibition with RAW264.7 [1] of 100%. Moreover, the values for the IC50 (in assay [2]; in the assay with RAW264.7 [3]) were 9.4 µM and above 30 µM, respectively.
On the same counts, the results for `CCCCCCCCCCCCCCOc1ccc(C(=O)/C=C/c2ccc(O)cc2)c(O)c1` are 50%, 29 µM and above 30 µM.
Turning to `CC(C)CCOc1cccc(O)c1C(=O)/C=C/c1ccc(O)cc1`, the inhibition in the assay with RAW264.7 [1] came out at 100%. In addition, the IC50 in assay [2] was 10 µM; in the assay with RAW264.7 [3] it was above 30 µM.
For the compound `CCCCCCOc1cccc(O)c1C(=O)/C=C/c1ccc(O)cc1`, the inhibition with RAW264.7 [1] was 15%. In addition, the half-inhibitory concentration (IC50) (in assay [2]; in the assay with RAW264.7 [3]) was above 30 µM in each case.
The compound `CCCCCCCCCCOc1cccc(O)c1C(=O)/C=C/c1ccc(O)c(Cl)c1` showed an inhibition in the assay with RAW264.7 [1] of 100%. For the same compound, the IC50 in assay [2] was 9.6 µM; in the assay with RAW264.7 [3], above 30 µM.
